Active and inactive are the calls of the source.

The target of data set [1] is T1, C-X-C chemokine receptor type 4 (Homo sapiens, UniProt P61073). Description: Antagonist activity at CXCR4-mediated chemotaxis in human MDA-MB-231 cells assessed as inhibition of CXCL12-induced cell invasion at 100 nM after 24 hrs by crystal violet staining-based microscopic matrigel assay. The class given is functional. In a few lines:
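MDA-MB-231 cells (1 × 10⁵ cells/well) plus compound (100 nM) in upper chamber of 8-µm-pore Boyden inserts coated with 50mg/L Matrigel; CXCL12 in serum-free medium in lower chamber as chemoattractant. After 24 h, non-invaded cells wiped off; invaded cells fixed in cold methanol, crystal violet stained, counted in 10 random fields (100×). Three independent experiments; t-test vs control.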

The target in data set [2] is T1, C-X-C chemokine receptor type 4. Description: Displacement of 12G5-CXCL12 from CXCR4 in human HPBALL cells after 3 hrs by FACS analysis. The data set is classed as cell-based. On the technique in general: A flow cytometer gives signals particle by particle.
Data set [3] in a line: Antiproliferative activity against HOSEC at 400 nM after 24 to 48 hrs by MTT assay. The note with it: human, 0.4 µM. In a few lines:
(§1)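 Cells seeded at 5 × 10³ cells/well, treated with compound, incubated at 37 °C, 5% CO₂ (48 h in methods; 24 h in figure legend), then 4 h with MTT reagent; formazan dissolved in DMSO, absorbance at 570 nm. Mean±SD of three independent experiments.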
A general note: Tetrazolium dyes change colour on reduction, which living cells bring about.

In data set [4] the target is T1, C-X-C chemokine receptor type 4. Description: Potency index, ratio of AMD3100 IC50 to compound IC50 for CXCR4 in human CD4+ T cells. The class given is cell-based.
A further data set addresses CYP3A4 (Homo sapiens, UniProt P08684). Description: Inhibition of CYP3A4 in human liver microsomes at 10 uM using midazolam as substrate preincubated for 10 min followed by NADPH addition measured after 10 mins by LC-MS/MS analysis relative to control. The class given is ADME. The note with it: probe midazolam. On the technique in general: Microsomes from liver hold many membrane-bound enzymes, among them those of drug oxidation.

The next data set deals with CYP2D6 (Homo sapiens, UniProt P10635). Description: Inhibition of CYP2D6 in human liver microsomes at 10 uM using dextromethorphan as substrate preincubated for 10 min followed by NADPH addition measured after 10 mins by LC-MS/MS analysis relative to control. The data set is classed as ADME. To be noted: probe dextromethorphan.
The next data set deals with MDA-MB-231. Description: Antiproliferative activity against human MDA-MB-231 cells at 400 nM after 24 to 48 hrs by MTT assay. The class given is functional, cell-based. The essentials:
as §1

Data set [5] has as its target T1, C-X-C chemokine receptor type 4. The data set is described as follows: Antagonist activity at CXCR4 in human CD4+ T cells assessed as inhibition of CXCL12-mediated cytosolic calcium level preincubated with compounds followed by CXCL12 stimulation by calcium 4 dye-based FLIPR assay. The data set is classed as functional, cell-based.
The test system of the next data set is MCF7. The data set is described as follows: Antiproliferative activity against human MCF7 cells at 400 nM after 24 to 48 hrs by MTT assay. The class given is functional, cell-based. In a few lines:
as §1

Data set [6] can be described thus: Intrinsic clearance in human liver microsomes at 1 uM preincubated for 10 mins followed by NADPH addition measured after 30 to 60 mins by LC-MS/MS method. The class given is ADME, microsome. The note with it: read-out: CLH.
A short description of data set [7]: Intrinsic clearance in mouse liver microsomes at 1 uM preincubated for 10 mins followed by NADPH addition measured after 30 to 60 mins by LC-MS/MS method. The data set is classed as ADME, microsome. The note with it: read-out: CLH.
Data set [8] is described as follows: Half life in mouse liver microsomes at 1 uM preincubated for 10 mins followed by NADPH addition measured after 30 to 60 mins by LC-MS/MS method. The data set is classed as ADME, microsome.
The nature of data set [9]: Half life in human liver microsomes at 1 uM preincubated for 10 mins followed by NADPH addition measured after 30 to 60 mins by LC-MS/MS method. The data set is classed as ADME, microsome.
The target in data set [10] is Voltage-gated inwardly rectifying potassium channel KCNH2 (Homo sapiens, UniProt Q12809). The data set is described as follows: Inhibition of human ERG expressed in CHO cells after 4 mins at -80 mV holding potential by Qpatch assay. The class given is cell-based.
The nature of data set [11]: Apparent permeability across apical to basolateral side in human Caco2 cells at 2 uM by LC-MS/MS method. The class given is ADME, cell-based. To be noted: Caco-2.
The nature of data set [12]: Efflux ratio of apparent permeability across basolateral to apical over apical to basolateral side in human Caco2 cells at 2 uM by LC-MS/MS method. The class given is ADME, cell-based. To be noted: Caco-2.

T1 sequence (P61073 whole entry): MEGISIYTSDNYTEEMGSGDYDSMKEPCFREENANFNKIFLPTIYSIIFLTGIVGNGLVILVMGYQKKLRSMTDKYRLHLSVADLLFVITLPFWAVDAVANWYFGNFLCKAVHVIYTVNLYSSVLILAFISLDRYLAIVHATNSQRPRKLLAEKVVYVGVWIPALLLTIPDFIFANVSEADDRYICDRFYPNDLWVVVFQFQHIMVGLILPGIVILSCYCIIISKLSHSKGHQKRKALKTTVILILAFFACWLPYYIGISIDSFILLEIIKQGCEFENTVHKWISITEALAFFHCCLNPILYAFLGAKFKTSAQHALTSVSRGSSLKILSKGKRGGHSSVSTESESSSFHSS
Chain of Voltage-gated inwardly rectifying potassium channel KCNH2 (Q12809 whole entry): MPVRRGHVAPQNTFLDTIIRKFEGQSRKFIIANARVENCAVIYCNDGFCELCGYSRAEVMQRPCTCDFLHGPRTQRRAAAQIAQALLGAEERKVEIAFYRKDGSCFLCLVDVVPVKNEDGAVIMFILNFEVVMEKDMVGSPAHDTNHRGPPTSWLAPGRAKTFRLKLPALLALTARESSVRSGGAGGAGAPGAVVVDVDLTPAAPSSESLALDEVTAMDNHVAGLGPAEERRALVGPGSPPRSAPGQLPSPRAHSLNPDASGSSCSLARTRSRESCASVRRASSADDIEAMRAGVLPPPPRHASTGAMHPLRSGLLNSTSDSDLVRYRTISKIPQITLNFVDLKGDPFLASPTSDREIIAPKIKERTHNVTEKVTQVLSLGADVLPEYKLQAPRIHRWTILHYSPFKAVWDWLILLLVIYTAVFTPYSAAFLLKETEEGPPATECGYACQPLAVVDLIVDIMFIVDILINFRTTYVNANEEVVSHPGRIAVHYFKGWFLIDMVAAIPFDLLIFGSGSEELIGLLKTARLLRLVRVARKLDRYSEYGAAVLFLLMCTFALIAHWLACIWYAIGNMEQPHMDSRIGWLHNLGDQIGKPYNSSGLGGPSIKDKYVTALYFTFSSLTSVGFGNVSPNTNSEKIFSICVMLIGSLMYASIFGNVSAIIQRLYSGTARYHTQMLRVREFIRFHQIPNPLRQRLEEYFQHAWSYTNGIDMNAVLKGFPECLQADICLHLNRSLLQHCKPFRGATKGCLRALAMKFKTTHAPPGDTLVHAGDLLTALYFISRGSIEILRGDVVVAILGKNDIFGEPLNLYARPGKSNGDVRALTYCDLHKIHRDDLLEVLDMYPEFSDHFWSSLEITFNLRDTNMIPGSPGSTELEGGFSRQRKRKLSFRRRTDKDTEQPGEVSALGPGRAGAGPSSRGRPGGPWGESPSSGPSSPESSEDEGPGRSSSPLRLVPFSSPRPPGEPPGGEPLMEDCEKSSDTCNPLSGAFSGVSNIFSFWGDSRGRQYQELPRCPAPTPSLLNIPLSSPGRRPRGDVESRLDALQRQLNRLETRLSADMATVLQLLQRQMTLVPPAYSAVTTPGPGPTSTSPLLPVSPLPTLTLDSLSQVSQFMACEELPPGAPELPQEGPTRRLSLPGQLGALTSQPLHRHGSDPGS
Chain of CYP3A4 (P08684 whole entry): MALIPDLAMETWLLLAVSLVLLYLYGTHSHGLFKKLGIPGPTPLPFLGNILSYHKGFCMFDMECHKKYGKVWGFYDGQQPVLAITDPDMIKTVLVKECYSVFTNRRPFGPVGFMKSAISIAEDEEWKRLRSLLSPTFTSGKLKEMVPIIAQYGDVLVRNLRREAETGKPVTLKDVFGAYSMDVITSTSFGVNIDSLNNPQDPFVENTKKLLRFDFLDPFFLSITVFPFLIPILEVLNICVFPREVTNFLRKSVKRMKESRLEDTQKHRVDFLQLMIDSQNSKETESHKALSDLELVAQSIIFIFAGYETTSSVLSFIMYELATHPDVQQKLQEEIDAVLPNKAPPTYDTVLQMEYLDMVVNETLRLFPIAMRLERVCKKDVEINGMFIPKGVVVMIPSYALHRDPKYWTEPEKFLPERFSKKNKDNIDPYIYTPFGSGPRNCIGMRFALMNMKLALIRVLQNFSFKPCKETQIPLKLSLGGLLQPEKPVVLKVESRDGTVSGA
Chain of CYP2D6 (P10635 whole entry): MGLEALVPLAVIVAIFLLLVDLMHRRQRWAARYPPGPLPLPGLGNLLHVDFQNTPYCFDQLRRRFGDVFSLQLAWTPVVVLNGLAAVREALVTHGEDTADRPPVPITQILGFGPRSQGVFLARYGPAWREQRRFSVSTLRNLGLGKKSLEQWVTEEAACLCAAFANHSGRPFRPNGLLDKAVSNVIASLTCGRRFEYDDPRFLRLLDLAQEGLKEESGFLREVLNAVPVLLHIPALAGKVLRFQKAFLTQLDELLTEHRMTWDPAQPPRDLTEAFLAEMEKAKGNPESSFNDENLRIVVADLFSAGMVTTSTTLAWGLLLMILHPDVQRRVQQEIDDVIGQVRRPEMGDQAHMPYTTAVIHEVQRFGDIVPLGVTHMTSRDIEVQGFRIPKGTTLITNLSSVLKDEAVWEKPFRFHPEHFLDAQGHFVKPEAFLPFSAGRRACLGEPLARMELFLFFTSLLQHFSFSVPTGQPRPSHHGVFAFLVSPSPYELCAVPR

As usually defined, the inhibition is the percentage by which the read-out fell short of the control. For `c1cc(CN2CCCNCCNCCCNCC2)ccc1CN1CCCNCCNCCCNCC1`, the inhibition result in [1] was “Active”.
By IC50 is commonly meant the midpoint of a concentration-inhibition curve. In the case of `CN(Cc1ccncn1)C1CCCc2cccnc21` (stereo unspecified), the IC50 in data set [2] is > 10000 nM.
On the same count and under the same terms, next, `CN(C)C1CCN(c2cc(CN(C)C3CCCc4cccnc43)ncn2)CC1` (stereo unspecified): 630 nM; `CN1CCN(c2cc(CN(C)C3CCCc4cccnc43)ccn2)CC1` (stereo unspecified): > 10000 nM; `CN1CCCN(c2cc(CN(C)C3CCCc4cccnc43)ncn2)CC1` (stereo unspecified): 170 nM.
Same read-out and setting: next, `CN(Cc1cc(NCCN2CCOCC2)ncn1)C1CCCc2cccnc21` (stereo unspecified): 640 nM; `CN1CCN(c2nccc(CN(C)C3CCCc4cccnc43)n2)CC1` (stereo unspecified): > 10000 nM; `CN(C)C1CCN(c2cc(CN(C)C3CCCc4cccnc43)ncn2)C1` (stereo unspecified): 150 nM.
On the same count and under the same terms, as for `CN1CCN(c2cccc(CN(C)C3CCCc4cccnc43)n2)CC1` (stereo unspecified), the figure is > 10000 nM.
For `CN1CCN(c2cc(CN(C)C3CCCc4cccnc43)ncn2)CC1.Cl` (stereo unspecified), the inhibition entry in data set [1] is “Active”. Moreover, in data set [3], the Activity result is “Non-Toxic”. Moreover, the Ratio IC50 in data set [4] was found to be 8. The inhibition at 10 min, 10 µM came to 9% on CYP3A4 and 3% against CYP2D6. Also, the outcome with MDA-MB-231 and with MCF7 was inactive. The figures for the IC50 in data set [5] and in data set [2] were 2.3 nM and 54 nM, respectively.
For `CCN1CCN(c2cc(CN(C)C3CCCc4cccnc43)ncn2)CC1` (stereo unspecified), the IC50 in data set [2] stood at 320 nM.
Still for that read-out and setting: as for `CN1CCN(c2cc(CN(CCCCN)C3CCCc4cccnc43)ncn2)CC1` (stereo unspecified), the figure is 18 nM.
Compound `CN1CCN(c2ccnc(CN(C)C3CCCc4cccnc43)c2)CC1` (stereo unspecified) showed an IC50 in data set [2] of 200 nM.
Take `CN(Cc1cc(N2CCNCC2)ncn1)C1CCCc2cccnc21` (stereo unspecified): in [2], the half-inhibitory concentration (IC50) was 2600 nM.
On the same count and under the same terms, next, `CN(Cc1cc(N2CCN(CCO)CC2)ncn1)C1CCCc2cccnc21` (stereo unspecified): 290 nM.
For the compound `CN(Cc1cc(N2CCN(C(=O)OC(C)(C)C)CC2)ncn1)C1CCCc2cccnc21` (stereo unspecified), the concentration for half-maximal inhibition (IC50) in data set [2] was > 10000 nM.
Same read-out and setting: next, `CN(Cc1cc(N2CCN(CC3CC3)CC2)ncn1)C1CCCc2cccnc21` (stereo unspecified): 1050 nM.
As for `CN(C)CCN(C)c1cc(CN(C)C2CCCc3cccnc32)ncn1` (stereo unspecified), the IC50 in data set [2] is 1020 nM.
In turn, `CN1CCN(c2cc(CN(CCCCNC(=O)OC(C)(C)C)C3CCCc4cccnc43)ncn2)CC1` (stereo unspecified) returned an IC50 in data set [2] of 18 nM.
By half-life is commonly meant the time needed for the level to fall by half in the phase considered. Broadly, the Papp A→B is the apparent permeability from the apical to the basolateral side of a cell layer. By efflux ratio is commonly meant a quotient of directional permeabilities that is used to spot active efflux. As for `CN1CCN(c2cc(CN(C)[C@H]3CCCc4cccnc43)ncn2)CC1`, the CLint scaled at 1 µM in data set [6] came out at 226 mL/min/kg; in data set [7], 3860 mL/min/kg. For the same compound, the half-life at 1 µM in data set [8] came to 1.4 min; in data set [9], 7.7 min. Further, the IC50 in data set [10] was > 30000 nM; in [5], 0.73 nM; in data set [2] it was 88 nM. Further, the Papp A→B at 2 µM in [11] stood at 15 ×10⁻⁶ cm/s. The efflux ratio at 2 µM in data set [12] was determined as 1.5.
Turning to `CN(C)c1cc(CN(C)C2CCCc3cccnc32)ncn1` (stereo unspecified), the half-maximal inhibitory concentration (IC50) in data set [2] is > 10000 nM.
Consider `CN1CCN(c2cc(CN(C)[C@@H]3CCCc4cccnc43)ncn2)CC1`, for which the IC50 worked out at 68 nM in [5] and 1300 nM in data set [2].
In data set [2], `CC(C)N1CCN(c2cc(CN(C)C3CCCc4cccnc43)ncn2)CC1` (stereo unspecified) showed an IC50 of 210 nM.
Same read-out and setting: next, `CN1CCN(c2ccnc(CN(C)C3CCCc4cccnc43)n2)CC1` (stereo unspecified): 180 nM.

(Values after ChEMBL document CHEMBL4196046, “Design, synthesis, and structure-activity-relationship of a novel series of CXCR4 antagonists” (Eur J Med Chem, 2018).)
